Assay outcomes deposited in PubChem BioAssay by several laboratories.
This is one part of a sample in which hits are shown more often than they occur.
CHOP inh: CHOP inhibition in unfolded protein response; CHO-K1 CHOP-promoter luciferase, tunicamycin-induced, 15-18 h; inhibition, % at 10 µM; 220,000 compounds, 3.8% hits; AID 2732;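 active = compounds that reduced the stress-induced luciferase reporter signal by more than about 70% of percent inhibition, limit read from the data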;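 also: 0% = tunicamycin plus vehicle and 100% = wells without tunicamycin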
Lmaj promast: inhibitors of Leishmania major promastigote growth; inhibition, % at 10 µM; 200,000 compounds, 9% hits; AID 1063; Leishmania major promastigotes, resazurin fluorescence viability; in the data active = inhibition above about 50%;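 also: promastigotes grown with compound for 44 hours at 28 °C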
Dynein cargo inh: dynein cargo transport inhibition; AID 1381; 3617.4 mouse cells, GR-EGFP nuclear translocation imaging; test concentration mostly 20 µM; stimulated with dexamethasone, 1 µM; stronger effect = lower value; 220,000 compounds, 0.47% hits; z-score, hits read low;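 active = plate z-score of nuclear minus cytoplasmic receptor signal below a set negative limit, without overly bright fluorescence or cell loss, cut at about -3.5 in these data, passing the limit was not always enough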;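 also: z-score of nuclear minus cytoplasmic ring GR-EGFP intensity difference per well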
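Also added: dexamethasone, 1.0 µM final. Medium: tet-free, stripped-serum medium. Detection: fixed, Hoechst-stained cells imaged at 10x for EGFP. Read-out: nuclear-to-cytoplasmic GR-EGFP distribution per well. Times: induction 48 h, compound 1 h, agonist 30 min.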
CHOP UPR activ: apoptotic UPR (CHOP) activation; CHO-CHOP luciferase reporter, luminescence; percent of tunicamycin response over DMSO baseline; activation, % at 10 µM; 330,000 compounds, 0.34% hits;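 active = at 10 µM dose, activation of 40% or more, normalized to positive control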;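 also: 100% = tunicamycin at 10 µg/mL and 0% = DMSO alone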
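Evaluation: % reporter activation, DMSO baseline versus tunicamycin full activation; System: CHO-CHOP luciferase reporter cell line; Input: 500 cells/well; Incubation: 6 h compound treatment, 37 °C; Measured by: Steady-Glo luciferase luminescence; Dosing: one dose, 10 µM in 0.5% DMSO; Buffer or medium: F12 medium, 10% FBS; Benchmarks: positive tunicamycin 10 µg/mL, negative DMSO alone.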
UPR XBP1 act: adaptive UPR (XBP1) activation; CHO-XBP1 luciferase reporter, IRE1-XBP1 UPR activation, luminescence; percent of tunicamycin response, DMSO as zero; activation, % at 20 µM; 330,000 compounds, 0.33% hits; AID 463104;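 active = versus positive control, 20 µM dose yields 30% or more activation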;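 also: 100% = tunicamycin at 10 µg/mL and 0% = DMSO only wells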
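incubation = overnight seeding at 37 °C, 6 h compound treatment at 37 °C | assay system = CHO-XBP1 cells stably carrying IRE1-XBP1-driven luciferase reporter | input = 1000 cells per well | detection = luciferase luminescence | dosing = single point, 20 µM final compound, 1% DMSO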
T cruzi repl: blocks replication of Trypanosoma cruzi; T. cruzi beta-gal in NIH3T3, luminescence, 90 h; inhibition, % (no concentration beside the values); 300,000 compounds, 1.4% hits;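 active = mean inhibition across valid replicates above about 55%, limit read from the data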;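 also: signal also drops with host cell toxicity which is not excluded here; 0% = plate median of DMSO wells and 100% = zero luminescence signal; higher percent means less beta-gal luminescence so fewer parasites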
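Material: NIH/3T3 host cells with β-galactosidase reporter T. cruzi; Input: 5,000 host fibroblasts per well; Medium: DMEM, 2% fetal bovine serum; Compound: 50 nL DMSO compound solution per well; Schedule: 3 h host attachment, then at least 90 h co-culture; Detection: luminescent β-galactosidase signal after 60 min lysis.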
Starred values were filed as active, the others as inactive.

For Cc1cc2nc(C3CCCN(C(=S)Nc4ccccc4C)C3)[nH]c2cc1C (configuration not stated) the results were CHOP inh 3, Lmaj promast 5, Dynein cargo inh -0.0088, CHOP UPR activ 2, UPR XBP1 act -1 and T cruzi repl 8.
For Cc1ccsc1/C=N/NC(=O)C(O)c1ccccc1 (configuration not stated) the results were CHOP UPR activ 1, UPR XBP1 act 0 and T cruzi repl -9.
CN(C)c1ccc(CN2CCCCCC2)cc1 was read as CHOP inh -2, Lmaj promast 0, Dynein cargo inh 0.4, CHOP UPR activ 0, UPR XBP1 act 1 and T cruzi repl 33.
For Nc1ccc(C(=O)N/N=C\c2cc(N=Nc3cccc4ccccc34)ccc2O)cc1 the results were CHOP inh 66, Lmaj promast 99*, Dynein cargo inh -0.26, CHOP UPR activ -1, UPR XBP1 act -1 and T cruzi repl 59*.
`CN(C)c1ccc(NC(=O)Cn2ncn3c(cc4ccccc43)c2=O)cc1` gave CHOP inh -19, Lmaj promast 58*, Dynein cargo inh 0.19, CHOP UPR activ 2, UPR XBP1 act 0 and T cruzi repl 43.
Screening CC(C)(C)NC(=O)CON=C1c2ccccc2-c2ccccc21 returned CHOP inh 68, Lmaj promast 8, Dynein cargo inh -0.78, CHOP UPR activ 3, UPR XBP1 act -2 and T cruzi repl -5.
`Cc1c(CN2CCCC(CO)(Cc3cccc(Cl)c3)C2)cnn1C` (configuration not stated) gave CHOP inh -20, Lmaj promast 61*, Dynein cargo inh -0.71, CHOP UPR activ -2, UPR XBP1 act -3 and T cruzi repl 16.
Screening CCOC(=O)c1c(N)sc2c(OCC)c(Br)ccc12 returned CHOP inh 85*, Lmaj promast 11, Dynein cargo inh 0.19, CHOP UPR activ 2, UPR XBP1 act 2 and T cruzi repl 39.
`CCC(Sc1nc2ccccc2s1)C(=O)Nc1cc(C)on1` (configuration not stated) gave CHOP inh 21, Lmaj promast 67*, Dynein cargo inh 0.23, CHOP UPR activ 1, UPR XBP1 act 0 and T cruzi repl -1.
`O=C(NCC12CC3CC(CC(C3)C1)C2)c1cc2n(n1)C(C(F)(F)F)CC(c1ccco1)N2` (configuration not stated) gave CHOP inh 102*, Lmaj promast 31, Dynein cargo inh 0.18, CHOP UPR activ -1, UPR XBP1 act -4 and T cruzi repl 20.
`CSc1ncccc1C(=O)N1CCN(S(=O)(=O)c2cc(C)ccc2C)CC1` gave CHOP UPR activ 1, UPR XBP1 act -1 and T cruzi repl 16.
For COc1cc(S(=O)(=O)N2CCOCC2)ccc1NC(=O)COC(=O)CC12CC3CC(CC(C3)C1)C2 the results were CHOP inh -12, Lmaj promast 100*, Dynein cargo inh -0.91, CHOP UPR activ 1, UPR XBP1 act -3 and T cruzi repl 21.
Screening Cc1ccccc1OCC(=O)N1CCCc2ccccc21 returned CHOP inh 29, Lmaj promast 53*, Dynein cargo inh -0.86, CHOP UPR activ 5, UPR XBP1 act 2 and T cruzi repl 7.
`O=C(CCC1CCCC1)N1CCN(C2CCCC2)CC1` gave CHOP inh 13, Lmaj promast 94*, Dynein cargo inh 3.3, CHOP UPR activ 1, UPR XBP1 act -4 and T cruzi repl 17.
Screening CC[C@](C)(O)c1cc2ccccc2c(=O)o1 returned CHOP UPR activ -2 and UPR XBP1 act -2.
`CS(=O)(=O)N1CCN(CC2CC3C=CC2C3)CC1` (configuration not stated) gave CHOP inh 21, Lmaj promast 93*, Dynein cargo inh 0.42, CHOP UPR activ 1, UPR XBP1 act -2 and T cruzi repl inconclusive.
`COC(=O)Oc1c(Br)c(=O)oc2ccccc12` gave CHOP inh 85*, Lmaj promast -3, Dynein cargo inh 1.8, CHOP UPR activ 0, UPR XBP1 act 0 and T cruzi repl -8.
Screening CC(C)(C)OC(=O)NCCCC[C@H](NC(=O)c1[nH]cnc1C(=O)Nc1ccc(CNC(=O)OC(C)(C)C)cc1)C(=O)OC(C)(C)C returned CHOP inh 29, Dynein cargo inh -0.6, CHOP UPR activ 11 and UPR XBP1 act 7.
`CCC1COC(c2cccn2Cc2ccc(Cl)cc2)=N1` (configuration not stated) gave CHOP inh 31, Lmaj promast 7, Dynein cargo inh 1.4, CHOP UPR activ -1, UPR XBP1 act 2 and T cruzi repl -9.
For CCOC(=O)C1(CC2CCCCO2)CCN(Cc2nccn2-c2cccc(C)c2)CC1 (configuration not stated) the results were CHOP inh 0, Lmaj promast 53*, Dynein cargo inh 2.1, CHOP UPR activ 1, UPR XBP1 act 1 and T cruzi repl 4.
Screening c1ccc(C2CCC3(CC2)Oc2ccccc2C2CC(c4cccnc4)=NN23)cc1 (configuration not stated) returned CHOP inh 39, Lmaj promast 89*, Dynein cargo inh -1.1, CHOP UPR activ 1, UPR XBP1 act -1 and T cruzi repl 1.
Screening Cc1cc(N/N=C/c2ccc(Cl)cc2)nc(NCc2ccccc2)n1 returned CHOP inh 69, Lmaj promast 94*, Dynein cargo inh 0.37, CHOP UPR activ 1, UPR XBP1 act 3 and T cruzi repl 80*.
For C[C@H](NC(=O)c1ccccc1)C(=O)Nc1nc(-c2ccccn2)cs1 the results were CHOP inh 19, Lmaj promast 13, Dynein cargo inh 0.083, CHOP UPR activ -1, UPR XBP1 act -3 and T cruzi repl 3.
Screening Cc1onc(-c2ccccc2Cl)c1C(=O)Oc1cccc2cccnc12 returned CHOP inh 19, Lmaj promast 28, Dynein cargo inh -0.9, CHOP UPR activ 1, UPR XBP1 act 1 and T cruzi repl 2.
`CC1CCN(CCCOc2ccc(Br)cc2Cl)CC1` gave CHOP inh -7, Lmaj promast 89*, Dynein cargo inh -0.91, CHOP UPR activ 1, UPR XBP1 act 1 and T cruzi repl 34.
CCN(C(=O)COC(=O)CCC1CCCC1)c1c(N)n(Cc2ccccc2)c(=O)[nH]c1=O was read as CHOP UPR activ 0 and UPR XBP1 act 0.
CCOc1ccc(C(=O)NCC(=O)NCC(c2ccco2)N2CCCCC2)cc1 (configuration not stated) was read as CHOP UPR activ 0 and UPR XBP1 act 0.
